Assay outcomes from PubChem.
KCNQ1 block = blocks the human KCNQ1 potassium channel; P51787; CHO-K1 KCNQ1, FluxOR thallium flux fluorescence; active compounds read high; B-score at 10 µM; 310,000 compounds, 1.3% hits; AID 2642;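 active = compounds whose thallium flux B-score, printed positive for inhibition, exceeds three library SD while starting fluorescence stays within three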;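 note: channel opened by potassium depolarization with thallium stimulus after 20 min compound exposure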
KCNQ1 pot = potentiators or activators of human KCNQ1 potassium channel; P51787; CHO-K1 KCNQ1, thallium flux FluxOR fluorescence; active compounds read high; AID 2648; 310,000 compounds, 0.35% hits; B-score at 10 µM;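 active = fluorescence ratio B-score, a plate-corrected score, at least three library SD, with initial intensity B-score within 5 SD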
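Medium – assay buffer, equal DMSO in all wells · Material – CHO-K1 cell line with stable KCNQ1 potassium channel expression · Signal – kinetic FluxOR thallium fluorescence, 10-s 1-Hz baseline, 110-s post-stimulus read · Compound – single concentration per compound, DMSO matched to controls · Schedule – 37 °C overnight plating, 90-min dark dye load, 20-min compound pretreatment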
KCNK9 block = blocks the human KCNK9 two-pore domain potassium channel | Q9NPC2 | HEK293 KCNK9, FluxOR thallium flux fluorescence; active compounds read low | B-score at 10 µM | 310,000 compounds, 1.2% hits;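 active = ratio B-score over 3 SD below the library mean, with starting fluorescence within 5 SD of its mean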;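 note: negative B-score means less thallium flux so channel inhibition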
Target sequence (Q9NPC2 whole entry, looked up, the tested form may be a part): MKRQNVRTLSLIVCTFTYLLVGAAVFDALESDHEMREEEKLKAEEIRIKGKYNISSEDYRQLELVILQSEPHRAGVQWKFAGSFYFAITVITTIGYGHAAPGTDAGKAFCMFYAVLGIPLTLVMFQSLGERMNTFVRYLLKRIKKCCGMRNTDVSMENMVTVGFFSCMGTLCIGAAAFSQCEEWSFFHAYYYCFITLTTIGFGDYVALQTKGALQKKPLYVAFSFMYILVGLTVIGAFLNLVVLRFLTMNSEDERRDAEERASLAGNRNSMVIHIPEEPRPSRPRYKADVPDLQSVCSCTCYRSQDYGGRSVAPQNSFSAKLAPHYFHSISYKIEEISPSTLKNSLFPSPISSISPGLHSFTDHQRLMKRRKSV
KCNK3 inh = human KCNK3 channel inhibition, primary screen | B-score at 10 µM | O14649 | CHO-KCNK3 thallium flux, FluxOR fluorescence; active compounds read low | 340,000 compounds, 0.84% hits;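 active = B-score under library mean minus 4 SD, starting fluorescence ratio at most library mean plus 5 SD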;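 note: more negative B-score means stronger inhibition of thallium flux through KCNK3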
Kir21 block = inhibitors of mouse Kir2.1 inward-rectifier potassium channel | P35561 | HEK293-Kir2.1, FluxOR thallium flux fluorescence; active compounds read low | B-score at 10 µM | 310,000 compounds, 0.85% hits | AID 1672;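 active = fluorescence ratio B-score at or below minus 3 SD of library scores, with starting-brightness B-score within 2 SD, cut at about -4.2 in these data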;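 note: channel flux triggered by added potassium and thallium sulfate stimulus; B-score of peak minus minimum fluorescence over baseline after thallium stimulus; more negative B-score means stronger Kir2.1 block with less thallium influx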
hERG rescue = compounds protecting human hERG from proarrhythmic drug block | Q12809 | CHO-hERG, FluxOR thallium flux, dofetilide IC70 present | activation (rescue from dofetilide block), less the hit threshold, % at 10 µM | 310,000 compounds, 0.51% hits | AID 1511;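 active = activation above the mean of controls blocked by dofetilide plus 5 SD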;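 note: thallium influx through hERG after potassium depolarization seen as dye fluorescence rise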
* marks the source's active call; other numbers are inactive results; i = inactive; . = not tested or not shown. Shown are actives, neighbours in structure and some others; about 3.7% of the full set was active somewhere.

SMILES	KCNQ1 block	KCNQ1 pot	KCNK9 block	KCNK3 inh	Kir21 block	hERG rescue
C=CCNC(=S)NCC1COc2ccccc2O1 (stereo unspecified)	i	i	i	i	-2.4	-8
O=C(Nc1ccc(Cl)c(Cl)c1)c1ccc(Cl)c(Cl)c1	7*	i	i	i	-0.45	-7
Cc1ccc(-n2ncc3c2CCCC3NC(=O)c2csnn2)cc1C (stereo unspecified)	i	i	i	i	0.85	19*
O=C(Nc1nc(-c2ccc(S(=O)(=O)N3CCCC3)cc2)cs1)c1cccs1	.	.	.	-11*	.	.
CCN(CC(=O)Nc1c(F)cccc1F)C(=O)CSc1ccc(F)cc1	i	i	i	i	1.7	-7
N#CC(C(=O)NC1CC1)c1nc2ccccc2nc1N1CCN(C/C=C/c2ccccc2)CC1 (stereo unspecified)	6*	i	i	i	-2.2	-17
O=C(Nc1ccccc1)C1=C[C@@H](C2CCCCC2)C[C@@H](OCCCCO)O1	i	i	i	i	1.9	-7
Oc1c(Cl)cc(Cl)cc1C(C#Cc1ccccc1)N1CCOCC1 (stereo unspecified)	i	i	-7.1*	i	-1.2	-11
O=C(N/N=C/c1ccc2ncccc2c1)c1ccco1	6*	i	i	i	-0.11	-9
COC(=O)C1=C(C(=O)OC)[C@@H]2N(C)c3ccccc3[C@@]23C[C@@H](C(=O)OC)N(C(=O)c2ccc(Br)cc2)C3=N1	i	30*	i	i	-2.4	-8
NNC(=O)c1csc(-c2ccc(C(F)(F)F)cc2Cl)n1	i	i	i	i	-1.8	-6
COc1cc(CN2CCN(c3ccc(C)cc3)CC2)cc([N+](=O)[O-])c1O	i	i	i	.	0.08	-13
CC1c2cccn2CCN1S(=O)(=O)c1ccccc1 (stereo unspecified)	.	.	.	i	.	.
Cn1c(CCCOc2ccc(Cl)cc2Cl)nnc1SCC(=O)Nc1cccc(F)c1	i	i	i	i	-0.77	-7
Cc1c(Cl)cccc1NC(=S)N1CCCN(Cc2ccccc2F)C1	i	i	i	i	-1.4	-16
CN(C)Cc1ccccc1C(O)(c1ccccc1)c1ccccc1	i	i	i	i	-4.7*	-6
NC(=S)N=Nc1c(O)n(Cc2ccc(Br)cc2)c2ccccc12	i	i	i	i	-1.9	15*
C/C(=N\NC(=O)COc1ccc(C)cc1C(C)C)c1ccc(-n2ccnc2)cc1	i	i	i	i	-0.01	5.6*
COCCn1c(SCC(=O)Nc2cccnc2Cl)nc2ccccc21	.	.	.	i	.	.
CC(C)=CCc1c(O)c(CC=C(C)C)c2c(c1O)C(=O)CC(c1ccc(O)cc1)O2 (stereo unspecified)	8*	i	i	i	-0.37	-4
Cc1cc(C)n(C(=O)/C(C#N)=N/Nc2cc(Cl)cc(Cl)c2)n1	8*	i	i	i	-1.6	-20
NC(=O)CCS(=O)(=O)c1ccc(Cl)cc1	i	i	i	i	3.4	6.4*
O=[N+]([O-])c1ccc(N/N=C/c2sc(N3CCOCC3)nc2-c2ccccc2)c(S(=O)(=O)Nc2ccc(Cl)cc2)c1	11*	i	i	i	0.37	-18
Cc1ccc(C)c(C(=O)OCC(=O)Nc2cccc(S(=O)(=O)N3CCCCC3)c2)c1	.	.	.	-9.6*	.	.
CN(c1ccccc1)S(=O)(=O)c1cccc(NC(=O)COc2cccc([N+](=O)[O-])c2)c1	.	.	.	-9.9*	.	.
Nc1ccc(S(=O)(=O)N2CCCc3ccccc32)cc1	i	i	i	i	-5.7*	-5
CC(=O)N1N=C(c2cccc(Cl)c2)OC1c1ccc(C(C)C)cc1 (stereo unspecified)	6*	i	i	i	0.57	-9
O=C(Nc1cccc(S(=O)(=O)NC2=NCCC2)c1)c1c(F)cccc1Cl	i	i	i	i	-0.6	-12
COCCNC(=O)C(c1cccc(OC)c1)N(Cc1cccs1)C(=O)Cn1nnc2ccccc21 (stereo unspecified)	i	i	i	i	-0.29	-8
